ChEMBL document CHEMBL4765431, “Novel phthalide derivatives: Synthesis and anti-inflammatory activity in vitro and in vivo” (Eur J Med Chem, 2020)
Active and inactive are the calls of the source. The rule behind the calls is not given here.

Experiments:
RAW264.7 [1] = test: Activation of Nrf2/HO-1 signalling pathway in mouse RAW264.7 cells assessed as increase in HO-1 protein expression at 0.5 to 2 uM preincubated for 1 hr followed by LPS stimulation and measured after 24 hrs by Western blotting analysis; type: cell-based; settings: filed as activator, dose 0.5-2 µM, time 25.0 hrs
Procedure, shortened: (§1)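 RAW264.7 cells (2 × 10^6/well, grown 24 h) pretreated 1 h with 0.5, 1, 2 µM, then LPS 0.5 µg/mL for 24 h. Lysed in RIPA with PMSF and phosphatase inhibitors, SDS-PAGE, PVDF transfer. Primary antibodies (anti-Nrf2 or anti-HO-1) 16 h at 4 °C, HRP secondary 1:5000 1 h at room temperature, ECL detection. β-actin used for normalization.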

RAW264.7 [2] = test: Cytotoxicity against mouse RAW264.7 cells assessed as reduction in cell viability incubated for 24 hrs in absence of LPS by MTT assay; type: cell-based; settings: RAW264.7, 24 h
Rattus norvegicus [3] = test: Antiarthritic activity in Sprague-Dawley rat model of arthritis assessed as reduction in CFA-induced cartilage destruction at 40 mg/kg, ig […] and measured every 3 days by H and E staining based histopathological analysis; type: functional, organism-based
RAW264.7 [4] = test: Anti-inflammatory activity in mouse RAW264.7 cells assessed as inhibition of LPS-induced COX-2 protein expression preincubated for 1 hr followed by LPS stimulation and measured after 24 hrs by Western blot analysis; type: functional, cell-based; settings: dose 0.5-2 µM, time 25.0 hrs
Procedure, shortened: (§2)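 Cells pretreated 1 h with 0.5, 1, 2 µM, then LPS 0.5 µg/mL for 24 h. iNOS, COX-2 and β-actin detected by Western blot (RIPA lysis, PVDF, primary 16 h at 4 °C, HRP secondary, ECL). Blots representative of three separate experiments.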

Rattus norvegicus [5] = test: Antiarthritic activity in Sprague-Dawley rat model of arthritis assessed as reduction in CFA-induced cartilage destruction at 20 mg/kg, […] and measured every 3 days by H and E staining based histopathological analysis; type: functional, organism-based
RAW264.7 [6] = test: Activation of Nrf2/HO-1 signalling pathway in mouse RAW264.7 cells assessed as increase in Nrf2 nuclear translocation at 0.5 to 2 uM preincubated for 1 hr followed by LPS stimulation and measured after 6 hrs by DAPI staining based fluorescence microscopic analysis; type: cell-based; settings: filed as activator, dose 0.5-2 µM, time 7.0 hrs
Procedure, shortened: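 Cells grown on glass coverslips, treated 1 h, then LPS 0.5 µg/mL for 6 h. Fixed in 4% paraformaldehyde 20 min at room temperature, blocked 1 h in TBS with 0.1% Triton X-100 and 5% BSA. Stained with anti-Nrf2 and FITC anti-rabbit IgG, nuclei with DAPI. Imaged by inverted fluorescence microscope.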

RAW264.7 [7] = test: Inhibition of NF-kappaB activation in mouse RAW264.7 cells assessed as reduction in LPS-induced IkappaB protein degradation at 0.5 to 2 uM preincubated for 1 hr followed by LPS stimulation and measured after 30 mins by Western blotting analysis; type: cell-based; settings: dose 0.5-2 µM, time 90.0 min
Procedure, shortened: (§3)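 Pretreatment 1 h with 0.5–2 µM, then LPS 0.5 µg/mL for 30 min. p-IκB, IκB, p-p65, p65, ERK, JNK, p38 and their phosphorylated forms, plus β-actin, detected by Western blot (RIPA lysis, SDS-PAGE, PVDF, primary 16 h at 4 °C, HRP secondary 1:5000, ECL).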

Rattus norvegicus [8] = test: Antiarthritic activity in Sprague-Dawley rat model of arthritis assessed as reduction in CFA-induced inflammatory cell infiltration at 40 mg/kg, ig administered daily for 28 days starting from 14 days post-immunization and measured every 3 days by H and E staining based histopathological analysis; type: functional, organism-based; settings: time 28.0 day
Procedure, shortened: (§4)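 AA rats (male SD, CFA intradermal into right hind paw) dosed intragastrically once daily at 20 or 40 mg/kg from day 14 to day 28. Killed after 29 days. Ankle joints fixed in 4% neutral buffered paraformaldehyde, decalcified in 10% EDTA, sectioned and H&E stained. Scored for synovial hyperplasia, inflammatory cell infiltration and cartilage destruction.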

Rattus norvegicus [9] = test: Antiarthritic activity in Sprague-Dawley rat model of arthritis assessed as reduction in CFA-induced synovial hyperplasia at 20 mg/kg, ig administered daily for 28 days starting from 14 days post-immunization and measured every 3 days by H and E staining based histopathological analysis; type: functional, organism-based; settings: time 28.0 day; procedure, shortened: as §4
RAW264.7 [10] = test: Antiinflammatory activity in mouse RAW264.7 cells assessed as inhibition of LPS-induced nitric oxide production preincubated for 1 hr followed by LPS stimulation and measured after 24 hrs by Griess reagent-based assay; type: functional, cell-based
RAW264.7 [11] = test: Inhibition of NF-kappaB activation in mouse RAW264.7 cells assessed as reduction in LPS-induced p65 nuclear translocation at 0.5 to 2 uM preincubated for 1 hr followed by LPS stimulation and measured after 30 mins by Western blotting analysis; type: cell-based; settings: dose 0.5-2 µM, time 90.0 min
RAW264.7 [12] = test: Cytotoxicity against mouse RAW264.7 cells assessed as reduction in cell viability incubated for 24 hrs in presence of LPS by MTT assay; type: cell-based; settings: RAW264.7, 24 h
RAW264.7 [13] = test: Activation of Nrf2/HO-1 signalling pathway in mouse RAW264.7 cells assessed as increase in nuclear Nrf2 protein expression at 0.5 to 2 uM preincubated for 1 hr followed by LPS stimulation and measured after 24 hrs by Western blotting analysis; type: cell-based; settings: filed as activator, dose 0.5-2 µM, time 25.0 hrs; procedure, shortened: as §1
RAW264.7 [14] = test: Anti-inflammatory activity in mouse RAW264.7 cells assessed as inhibition of LPS-induced iNOS protein expression preincubated for 1 hr followed by LPS stimulation and measured after 24 hrs by Western blot analysis; type: functional, cell-based; settings: dose 0.5-2 µM, time 25.0 hrs; procedure, shortened: as §2
RAW264.7 [15] = test: Antiinflammatory activity in mouse RAW264.7 cells assessed as inhibition of LPS-induced nitric oxide production at 10 uM preincubated for 1 hr followed by LPS stimulation and measured after 24 hrs by Griess reagent-based assay relative to control; type: functional; settings: time 25 hrs
Procedure, shortened: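 RAW264.7 cells (7 × 10^4/well, used 24 h after seeding) in DMEM with 10% heat-inactivated FBS, 37 °C, 5% CO2. Pretreated 1 h with compound (10 µM screen; 0.625–10 µM dose series), then LPS 0.5 µg/mL for 24 h. Supernatant mixed 1:1 with Griess reagent, 15 min at room temperature, absorbance read at […].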

RAW264.7 [16] = test: Inhibition of MAPK signalling activation in mouse RAW264.7 cells assessed as reduction in LPS-induced JNK phosphorylation at 0.5 to 2 uM preincubated for 1 hr followed by LPS stimulation by Western blotting analysis; type: cell-based; settings: dose 0.5-2 µM, TDE = time-dependent effect; procedure, shortened: as §3
RAW264.7 [17] = test: Cytotoxicity against mouse RAW264.7 cells assessed as reduction in cell viability at 20 uM incubated for 24 hrs by MTT assay; type: cell-based; settings: raw264.7, 24 h
Procedure, shortened: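 RAW264.7 cells (1 × 10^4/well, used 24 h after seeding) exposed to 20 µM for 24 h. MTT (5 mg/mL stock) added for 4 h, supernatant removed, crystals dissolved in DMSO with 10–15 min shaking, absorbance at 492 nm.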

IC50 (RAW264.7 [10]): 0.76 µM
SMILES: COc1cc(OC)c2c(c1)C(C(O)c1ccc(OCc3ccc(F)cc3)cc1)OC2=O (configuration not stated)
Activity (RAW264.7 [1]): Active | IC50 (RAW264.7 [2]): > 40 µM | Activity (Rattus norvegicus [3]): Active | inhibition (RAW264.7 [4]): Dose-dependent effect | Activity (Rattus norvegicus [5]): Active | Activity (RAW264.7 [6]): Active | inhibition (RAW264.7 [7]): Active | Activity (Rattus norvegicus [8]): Active | Activity (Rattus norvegicus [9]): Active | inhibition (RAW264.7 [11]): Active | IC50 (RAW264.7 [12]): > 40 µM | Activity (RAW264.7 [13]): Active | inhibition (RAW264.7 [14]): Dose-dependent effect | inhibition at 10 µM (RAW264.7 [15]): 95.2% | inhibition (RAW264.7 [16]): Tde | Activity (RAW264.7 [17]): Non-Toxic
